Data on 22 compounds can be found in ChEMBL document CHEMBL4699588, “Structure-Activity Relationships of Noncovalent Immunoproteasome β5i-Selective Dipeptides” (J Med Chem, 2020).

Experiment [1] concerns the target proteasome subunit beta type-6, β1c, PSMB6 (Homo sapiens) (UniProt P28072). Kind of experiment: Inhibition of human 20S constitutive proteasome beta 1 at 33.3 uM relative to control.
For another experiment, the target named is Trypsin (Homo sapiens) (UniProt P07477+P07478+P35030). Kind of experiment: Inhibition of trypsin (unknown origin) at 11.1 to 100 uM. The settings on record: dose 11.1-100 µM.
Experiment [2] addresses proteasome subunit beta type-7, β2c, PSMB7 (Homo sapiens) (UniProt Q99436). Kind of experiment: Inhibition of human 20S constitutive proteasome beta 2 at 33.3 uM relative to control.
The target in experiment [3] is T1, Proteasome subunit beta type-9 (Homo sapiens) (UniProt P28065).
T1 sequence (whole entry): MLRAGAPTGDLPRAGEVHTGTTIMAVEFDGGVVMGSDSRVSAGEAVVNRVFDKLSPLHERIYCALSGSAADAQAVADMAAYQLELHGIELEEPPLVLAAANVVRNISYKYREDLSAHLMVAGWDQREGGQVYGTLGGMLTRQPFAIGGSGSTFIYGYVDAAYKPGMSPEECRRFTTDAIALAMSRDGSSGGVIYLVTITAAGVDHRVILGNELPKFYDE
Kind of experiment: Inhibition of human 20S immunoproteasome beta 1 at 33.3 uM relative to control.

Experiment [4] is described as follows: Inhibition of anti-CD3 antibody-stimulated T cell proliferation in human PBMCs. As to conditions: PBMC. In kind it is functional, tissue-based.
Experiment [5] concerns the target T2, Proteasome subunit beta type-10 (Homo sapiens) (UniProt P40306).
T2 sequence (whole entry): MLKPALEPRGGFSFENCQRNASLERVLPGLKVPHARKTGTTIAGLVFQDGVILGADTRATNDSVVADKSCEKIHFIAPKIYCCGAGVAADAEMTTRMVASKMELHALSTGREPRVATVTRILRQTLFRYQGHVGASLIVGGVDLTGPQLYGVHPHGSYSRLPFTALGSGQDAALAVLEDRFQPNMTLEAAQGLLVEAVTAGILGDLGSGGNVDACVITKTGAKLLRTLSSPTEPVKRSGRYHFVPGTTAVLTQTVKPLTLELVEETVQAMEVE
Kind of experiment: Inhibition of human 20S immunoproteasome beta 2 at 33.3 uM relative to control.

The species named for experiment [6] is Homo sapiens. Kind of experiment: Inhibition of alpha-chymotrypsin (unknown origin) at 11.1 to 100 uM. The settings on record: dose 11.1-100 µM.
Experiment [7] addresses Procathepsin L (Homo sapiens) (UniProt P07711). Kind of experiment: Inhibition of cathepsin L (unknown origin) at 11.1 to 100 uM. As to conditions: dose 11.1-100 µM.
The target in experiment [8] is T3, Proteasome Macropain subunit MB1 (Homo sapiens, UniProt P28074).
T3 sequence (P28074 whole entry): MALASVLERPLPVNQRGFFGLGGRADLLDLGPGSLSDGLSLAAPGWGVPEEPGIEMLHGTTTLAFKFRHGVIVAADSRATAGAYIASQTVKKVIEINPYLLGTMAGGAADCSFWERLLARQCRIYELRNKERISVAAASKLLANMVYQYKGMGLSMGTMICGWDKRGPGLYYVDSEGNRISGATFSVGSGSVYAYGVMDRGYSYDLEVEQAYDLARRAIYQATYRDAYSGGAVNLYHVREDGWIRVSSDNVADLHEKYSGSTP
Kind of experiment: Inhibition of human constitutive 20S proteasome beta 5 chymotrypsin-like activity. A digest of the protocol: (§1)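 Purified human proteasomes were used in a 96-well format assay: immunoproteasome i-20S from PBMC and constitutive c-20S from red blood cells. The readout was fluorogenic AMC peptide substrate cleavage on a plate reader, and IC50 values were determined from it.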

The species named for experiment [9] is Homo sapiens. Kind of experiment: Selectivity index, ratio of IC50 for inhibition of human constitutive 20S proteasome beta 5 chymotrypsin-like activity to IC50 for inhibition of human 20S immunoproteasome beta 5 chymotrypsin-like activity.
For experiment [10], the target named is T4, Proteasome subunit beta type-8 (Homo sapiens, UniProt P28062).
T4 sequence (P28062 whole entry): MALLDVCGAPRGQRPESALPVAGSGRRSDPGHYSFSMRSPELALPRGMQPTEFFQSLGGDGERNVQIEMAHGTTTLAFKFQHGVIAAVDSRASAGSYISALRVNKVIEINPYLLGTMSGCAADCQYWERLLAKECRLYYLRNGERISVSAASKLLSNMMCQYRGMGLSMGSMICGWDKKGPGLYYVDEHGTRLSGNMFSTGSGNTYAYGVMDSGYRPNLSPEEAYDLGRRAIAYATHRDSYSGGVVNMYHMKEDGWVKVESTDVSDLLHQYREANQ
Kind of experiment: Inhibition of human 20S immunoproteasome beta 5 chymotrypsin-like activity. A digest of the protocol: as §1

Experiment [11] has as its target T4, Proteasome subunit beta type-8. Kind of experiment: Inhibition of human 20S immunoproteasome beta 5 chymotrypsin-like activity in human KARPAS-1106P cells incubated for 2 hrs by proteasome-Glo assay. It counts as cell-based.

Usually inhibition stands for how much of the control response was suppressed. By pEC50 is commonly meant −log10 of the EC50, conventionally taken in molar units. The low end stands for a high EC50, the high end for a low EC50. For orientation: pIC50 means the IC50 on a negative log10 scale, so that one unit is a factor of ten. A lower pIC50 goes with a large IC50.

pEC50, pIC50: −log10 of the molar value. Activity calls are given as the source filed them. The calls are words filed in the database; no cut-off is given here. Bounds are passed on as bounds.

proteasome subunit beta type-7, β2c, PSMB7 (Homo sapiens), sequence (Q99436 whole entry, looked up): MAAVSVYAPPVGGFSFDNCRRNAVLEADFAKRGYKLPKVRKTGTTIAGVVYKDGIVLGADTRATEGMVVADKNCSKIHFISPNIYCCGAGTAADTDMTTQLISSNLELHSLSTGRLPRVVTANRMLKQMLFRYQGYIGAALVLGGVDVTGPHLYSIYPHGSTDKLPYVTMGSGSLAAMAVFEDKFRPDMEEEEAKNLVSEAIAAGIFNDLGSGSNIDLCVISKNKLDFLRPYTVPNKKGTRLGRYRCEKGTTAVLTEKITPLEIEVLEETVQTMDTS
Procathepsin L (Homo sapiens), sequence (P07711 114-333 limits assumed): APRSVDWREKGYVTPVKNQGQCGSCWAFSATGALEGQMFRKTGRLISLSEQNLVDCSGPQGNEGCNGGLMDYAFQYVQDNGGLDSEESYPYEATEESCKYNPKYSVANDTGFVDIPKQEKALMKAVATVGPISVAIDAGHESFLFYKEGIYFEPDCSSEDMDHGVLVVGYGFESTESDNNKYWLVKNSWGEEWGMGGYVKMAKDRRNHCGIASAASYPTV
proteasome subunit beta type-6, β1c, PSMB6 (Homo sapiens), sequence (P28072 whole entry, looked up): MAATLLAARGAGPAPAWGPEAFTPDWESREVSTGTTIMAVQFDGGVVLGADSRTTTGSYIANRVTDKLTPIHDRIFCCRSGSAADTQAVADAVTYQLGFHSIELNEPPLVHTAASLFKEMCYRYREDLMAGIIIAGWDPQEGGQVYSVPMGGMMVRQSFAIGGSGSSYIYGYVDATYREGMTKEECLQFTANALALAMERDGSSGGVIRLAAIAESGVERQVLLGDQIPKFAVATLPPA

For `C[C@H](NC(=O)[C@H](CC(=O)NC(C)(C)C)NC(=O)C(=O)c1c[nH]c2ccccc12)C(=O)NCc1cccc2ccccc12`, the inhibition in [1], in experiment [2], in experiment [3] and in experiment [5] was less than 50% in each case. The inhibition entry at Trypsin (Homo sapiens) was “inactive”. This compound gave a negative logarithm of the EC50 (pEC50) in experiment [4] of 7.68. The inhibition result (in the experiment listed under Homo sapiens [6]; in [7]) was “Active” throughout.

With `COC[C@H](NC(=O)[C@H](CC(=O)NOC(C)(C)C)NC(=O)CCc1ccccc1)C(=O)NCc1cccc2cccnc12`, the values for the negative-log IC50 (pIC50) in [8] and in [10] were 5.98 and 7.08, respectively. For the same compound, the Ratio IC50 in the experiment filed under Homo sapiens [9] amounted to 12.

On to `C[C@H](NC(=O)[C@H](CC(=O)NOC(C)(C)C)NC(=O)CCc1ccccc1)C(=O)NCc1cccc2ncccc12`, for which the negative logarithm of the IC50 (pIC50) is 4.90 in experiment [8] and 5.94 in experiment [10]. In the experiment filed under Homo sapiens [9], the Ratio IC50 is 11.

With `COC[C@H](NC(=O)[C@H](CC(=O)NC(C)(C)C)NC(=O)CCc1ccccc1)C(=O)NCc1cccc2ccccc12`, the Ratio IC50 in the experiment listed under Homo sapiens [9] came to 71.

As for `C[C@H](NC(=O)[C@H](CC(=O)NOC(C)(C)C)NC(=O)CCc1ccccc1)C(=O)NCc1cccc2[nH]ccc12`, the pIC50 in experiment [8] was 6.77; in [10] it was 7.55. In addition, the Ratio IC50 in the experiment listed under Homo sapiens [9] was determined as 6.

In turn, `COC[C@H](NC(=O)[C@H](CC(=O)N1CCC1)NC(=O)CCc1ccccc1)C(=O)NCc1cccc2ccccc12` showed a pIC50 in [8] of less than 4.00. Also, the Ratio IC50 in the experiment listed under Homo sapiens [9] was more than 7.

As to `COC[C@H](NC(=O)[C@H](CC(=O)NC(C)(C)C)NS(=O)(=O)c1ccc(C)cc1)C(=O)NCc1ccc(F)c2ccccc12`, the inhibition in [1], in experiment [2], in experiment [3] and in experiment [5] was less than 50% in each case. In addition, the inhibition result (on Trypsin (Homo sapiens); in the experiment listed under Homo sapiens [6]; in [7]) was “inactive” in each case. Besides, the pEC50 in [4] was 7.14.

As to `COC[C@H](NC(=O)[C@H](CC(=O)N1CCCC1)NC(=O)CCc1ccccc1)C(=O)NCc1cccc2ccccc12`, the Ratio IC50 in the experiment listed under Homo sapiens [9] came to 28.

`COC[C@H](NC(=O)[C@H](CC(=O)N(C)C)NC(=O)CCc1ccccc1)C(=O)NCc1cccc2ccccc12` had a negative-log IC50 (pIC50) in [8] of less than 4.00. Also, the Ratio IC50 in the experiment listed under Homo sapiens [9] is more than 9.

Consider `COC[C@H](NC(=O)[C@H](CC(=O)NOC(C)(C)C)NC(=O)CCc1ccccc1)C(=O)NCc1cccc(OC)c1`, for which the negative logarithm of the IC50 (pIC50) in [8] is 7.00; in [10], 7.84. In the experiment listed under Homo sapiens [9], the Ratio IC50 turned out to be 7.

For the compound `CCN(CC)C(=O)C[C@H](NC(=O)CCc1ccccc1)C(=O)N[C@@H](COC)C(=O)NCc1cccc2ccccc12`, the Ratio IC50 in the experiment listed under Homo sapiens [9] amounted to 8.

As for `Cc1ccc(S(=O)(=O)N[C@@H](CCC(=O)NC(C)(C)C)C(=O)N[C@@H](C)C(=O)NCc2ccc(F)c3ccccc23)cc1`, the inhibition in [1], in [2], in [3] and in experiment [5] was less than 50% in each case. The inhibition result (at Trypsin (Homo sapiens); in the experiment listed under Homo sapiens [6]; in [7]) was “inactive” each time. Also, the pEC50 in [4] is 7.41.

For the compound `COC[C@H](NC(=O)[C@H](CC(=O)NOC(C)(C)C)NC(=O)CCc1ccccc1)C(=O)NCc1cccc(OC)c1OC`, the negative logarithm of the IC50 (pIC50) was 6.01 in [8] and 6.32 in [10]. Besides, in the experiment listed under Homo sapiens [9], the Ratio IC50 came to 2.

On to `COC[C@H](NC(=O)[C@H](CCC(=O)NC(C)(C)C)NS(=O)(=O)c1ccc(C)cc1)C(=O)NCc1ccc(F)c2ccccc12`, for which the inhibition in experiment [1], in [2], in experiment [3] and in experiment [5] was less than 50% in each case. Moreover, the inhibition entry (on Trypsin (Homo sapiens); in the experiment listed under Homo sapiens [6]; in experiment [7]) was “inactive” throughout. For the same compound, the pEC50 in experiment [4] was 7.74.

Turning to `COC[C@H](NC(=O)[C@H](CC(=O)N1CCCCC1)NC(=O)CCc1ccccc1)C(=O)NCc1cccc2ccccc12`, the Ratio IC50 in the experiment filed under Homo sapiens [9] is 58.

With `C[C@H](NC(=O)[C@H](CCC(=O)NC(C)(C)C)NC(=O)CCc1ccccc1)C(=O)NCc1ccc(F)c2ccccc12`, the inhibition in [1], in experiment [2], in [3] and in experiment [5] was less than 50% throughout. Moreover, the inhibition result (at Trypsin (Homo sapiens); in the experiment filed under Homo sapiens [6]; in [7]) was “inactive” each time. Besides, in experiment [4], the negative logarithm of the EC50 (pEC50) was 7.36. Besides, the pIC50 in experiment [11] was 7.41; in experiment [10] it was 8.80.

Turning to `COC[C@H](NC(=O)[C@H](CC(=O)NOC(C)(C)C)NC(=O)CCc1ccccc1)C(=O)NCc1cccc2c1NCCC2`, the results for the pIC50 in experiment [8] and in experiment [10] were 4.56 and 6.30, respectively. Also, the Ratio IC50 in the experiment listed under Homo sapiens [9] was 54.

Turning to `NC(=O)C[C@H](NC(=O)CCc1ccccc1)C(=O)N[C@@H](Cc1ccc(F)cc1)C(=O)NCc1cccc2ccccc12`, in [8], the negative logarithm of the IC50 (pIC50) was less than 4.00. In addition, the Ratio IC50 in the experiment filed under Homo sapiens [9] is more than 2.8.

For the compound `COC[C@H](NC(=O)[C@H](CC(=O)NC(C)(C)C)NC(=O)c1cc(C)on1)C(=O)NCc1cccc2ccccc12`, the Ratio IC50 in the experiment listed under Homo sapiens [9] was determined as 274.

As to `C[C@H](NC(=O)[C@H](CC(=O)NOC(C)(C)C)NC(=O)CCc1ccccc1)C(=O)NCc1ccnc2ccccc12`, the negative logarithm of the IC50 (pIC50) in experiment [8] is 4.23; in experiment [10], 5.58. In the experiment listed under Homo sapiens [9], the Ratio IC50 turned out to be 23.

Take `Cc1cc(C(=O)N[C@@H](CCC(=O)NC(C)(C)C)C(=O)N[C@@H](C)C(=O)NCc2ccc(F)c3ccccc23)no1`: the inhibition in experiment [1], in experiment [2], in experiment [3] and in experiment [5] was less than 50% each time. The inhibition entry (at Trypsin (Homo sapiens); in the experiment listed under Homo sapiens [6]; in experiment [7]) was “inactive” throughout. In [4], this compound had a pEC50 of 7.14.

Regarding `COC[C@H](NC(=O)CCc1ccccc1)C(=O)N[C@@H](C)C(=O)NCc1cccc2ccccc12`, the pIC50 is less than 4.00 in experiment [8] and 4.66 in experiment [10]. Moreover, the Ratio IC50 in the experiment listed under Homo sapiens [9] is more than 5.
